Experimental data reported in article PMC3349182 (British Journal of Cancer, 2012).
“Also recorded” adds a separate entry of the source.

Assays:
[1] = Food-effect investigation; format: in vivo, human
How it was run: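 At the MTD, patients were randomised to take the cycle 1 day 15 dose fed (after a high-fat meal) or fasted (overnight fast ⩾10 h). The day 22 dose was taken in the reverse state, with no food for 4 h after either dose. Plasma levels were measured by LC-MS/MS. The 90% CIs for log-transformed fed/fasted Cmax and AUC0-24 were derived by ANOVA; 80–125% was taken as no food effect.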

[2] = system: patients with advanced radioiodine-refractory differentiated thyroid cancer; details: preliminary results, phase II; ref Sherman et al, 2011; cited from earlier work
[3] = system: patients with advanced, refractory solid tumours; assay: Anti-tumour efficacy by Response Evaluation Criteria in Solid Tumours; format: in vivo, human
How it was run: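 Patients took oral drug once daily on an empty stomach after an overnight fast, with only clear fluids within 2 h of dosing. Dosing was continuous in 28-day cycles until progressive disease or unacceptable toxicity. Tumour response was assessed by RECIST measurements, with CT imaging.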

[4] = Plasma pharmacokinetics of E7080; format: in vivo, human
How it was run: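 Patients took oral drug once daily after an overnight fast. Blood and urine were sampled after a single dose and after multiple dosing. Drug concentrations were measured by LC-MS/MS. tmax, Cmax, AUC0-24, AUC0-∞, AUC0-τ, t½, CL/F and V/F were calculated. Terminal-phase parameters were omitted where too few terminal data points were available.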

[5] = system: patients with advanced, refractory solid tumours; assay: Phase I dose escalation: toxicity; format: in vivo, human
How it was run: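 Oral dosing was once daily in 28-day cycles, escalating by an accelerated design from 0.2 mg/day. Toxicity was graded by NCI CTC v3.0. During cycle 1, patients had weekly examination, blood pressure, full blood count, biochemistry and urinalysis, plus ECGs on days 1 and 8. DLT covered drug-related toxicity in cycle 1: grade ⩾3 toxicity, repeated grade 2 toxicity needing dose reduction, or <75% of planned dose given. The MTD was the highest dose with ≤1/6 patients having a DLT, and 12 more patients were treated at the MTD.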

[6] = 25 mg, eleven patients, high-fat meal vs overnight fast
[7] = 0.2–6.4 mg per day, 21 patients
[8] = treatment-related, 25 mg (n=24)
[9] = treatment-related, 0.2–6.4 mg (n=21)

COc1cc2nccc(Oc3ccc(NC(=O)NC4CC4)c(Cl)c3)c2cc1C(N)=O [E7080]
AUC ratio fed/fasted (90% CI) [1, 6]: 1.00 (90% CI 0.83–1.20)
Cmax ratio fed/fasted (90% CI) [1, 6]: 0.98 (90% CI 0.73–1.31)
tmax (median) ([1]; fasted group): 2.0 h
tmax (median) ([1]; fed group): 5.0 h
Objective response rate [2]: 59%
Best response: Not evaluated, % ([3]; 25 mg per day, 24 patients): 0 (0) %
Best response: Partial response, % ([3]; 25 mg per day, 24 patients): 13%
Best response: Progressive disease, % ([3]; 25 mg per day, 24 patients): 8%
Best response: Stable disease, % ([3]; 25 mg per day, 24 patients): 67%
Best response: Not evaluated, % ([3]; 32 mg per day, 7 patients): 0 (0) %
Best response: Partial response, % ([3]; 32 mg per day, 7 patients): 29%
Best response: Progressive disease, % ([3]; 32 mg per day, 7 patients): 0 (0) %
Best response: Stable disease, % ([3]; 32 mg per day, 7 patients): 43%
Best response: Not evaluated, % [3, 7]: 5%
Best response: Partial response, % [3, 7]: 0 (0) %
Best response: Progressive disease, % [3, 7]: 24%
Best response: Stable disease, % [3, 7]: 19%
Best response: Not evaluated, % ([3]; 12–20 mg per day, 30 patients): 3%
Best response: Partial response, % ([3]; 12–20 mg per day, 30 patients): 7%
Best response: Progressive disease, % ([3]; 12–20 mg per day, 30 patients): 23%
Best response: Stable disease, % ([3]; 12–20 mg per day, 30 patients): 50%
Best response: Not evaluated, % ([3]; Total, 82 patients): 2 (2) %
Best response: Partial response, % ([3]; Total, 82 patients): 9%
Best response: Progressive disease, % ([3]; Total, 82 patients): 17%
Best response: Stable disease, % ([3]; Total, 82 patients): 46%
Clinical benefit (PR rate plus SD rate), % of patients ([3]; all doses): 55%
Clinical benefit (PR rate plus SD rate), n patients ([3]; all doses): 45
Patients with renal cancer with PR ([3]; of nine patients with renal cancer): Four
Decrease in the sum of the longest tumour diameters ([3]; one patient with melanoma (largest decrease)): approximately 85%
Overall reduction in tumour size (CT) ([3]; one patient with melanoma, after 32 weeks' treatment): 77%
Overall reduction in tumour size (CT) ([3]; one patient with renal cancer, after 24 weeks' treatment): 51%
Median progression-free survival (95% CI) ([3]; patients with melanoma, n=14): 217 days
Median progression-free survival (95% CI) ([3]; patients with renal cancer, all dose cohorts, n=9): 477 days
Dose dependence of exposure and Cmax ([4]; 0.2 to 32 mg): dose-linear kinetics; also recorded: increased linearly with increasing dose
Accumulation after multiple dosing ([4]; after 4 weeks' administration, once daily): no drug accumulation
Time to maximum concentrations ([4]; after a single dose): ≤ 3 h
Dose modifications required, % of patients ([5]; all doses): 49%
Dose modifications required, n patients ([5]; all doses): 40
Dose reduction because of stomatitis, % of patients ([5]; all doses): 2%
Haematological toxicities, % of patients ([5]; all grades, all doses): 7%
Dose modifications required, % of patients ([5]; at the MTD of 25 mg): 54%
Dose modifications required, n patients ([5]; at the MTD of 25 mg): 13
Tolerability ([5]; doses up to 25 mg per day, oral, daily continuous dosing): well tolerated
Maximum tolerated dose (MTD) ([5]; oral, once-daily continuous schedule, 28-day cycles): 25 mg
Abdominal pain (all grades), n patients [5, 8]: 7
Anorexia (all grades), % of patients [5, 8]: 21%
Anorexia (all grades), n patients [5, 8]: 5
Constipation (all grades), n patients [5, 8]: 8
Diarrhoea (all grades), n patients [5, 8]: 12
Dry skin (all grades), % of patients [5, 8]: 46%
Dry skin (all grades), n patients [5, 8]: 11
Dysphonia (all grades), % of patients [5, 8]: 46%
Dysphonia (all grades), n patients [5, 8]: 11
Fatigue (all grades), % of patients [5, 8]: 21%
Fatigue (all grades), n patients [5, 8]: 5
Headache (all grades), n patients [5, 8]: 7
Hypertension (all grades), n patients [5, 8]: 15
Hypertension Grade 1, % of patients [5, 8]: 4%
Hypertension Grade 1, n patients [5, 8]: 1
Hypertension Grade 2, % of patients [5, 8]: 46%
Hypertension Grade 2, n patients [5, 8]: 11
Hypertension Grade 3, % of patients [5, 8]: 13%
Lethargy (all grades), % of patients [5, 8]: 38%
Lethargy (all grades), n patients [5, 8]: 9
Nausea (all grades), n patients [5, 8]: 14
Proteinuria (all grades), n patients [5, 8]: 7
Proteinuria Grade 1, % of patients [5, 8]: 0%
Proteinuria Grade 1, n patients [5, 8]: 0
Proteinuria Grade 2, % of patients [5, 8]: 21%
Proteinuria Grade 2, n patients [5, 8]: 5
Proteinuria Grade 3, % of patients [5, 8]: 8%
Stomatitis (all grades), n patients [5, 8]: 15
Vomiting (all grades), n patients [5, 8]: 8
Abdominal pain (all grades), % of patients ([5]; treatment-related, 32 mg (n=7)): 0%
Abdominal pain (all grades), n patients ([5]; treatment-related, 32 mg (n=7)): 0
Anorexia (all grades), n patients ([5]; treatment-related, 32 mg (n=7)): 2
Constipation (all grades), % of patients ([5]; treatment-related, 32 mg (n=7)): 14%
Constipation (all grades), n patients ([5]; treatment-related, 32 mg (n=7)): 1
Diarrhoea (all grades), n patients ([5]; treatment-related, 32 mg (n=7)): 4
Dry skin (all grades), % of patients ([5]; treatment-related, 32 mg (n=7)): 14%
Dry skin (all grades), n patients ([5]; treatment-related, 32 mg (n=7)): 1
Dysphonia (all grades), n patients ([5]; treatment-related, 32 mg (n=7)): 3
Fatigue (all grades), % of patients ([5]; treatment-related, 32 mg (n=7)): 14%
Fatigue (all grades), n patients ([5]; treatment-related, 32 mg (n=7)): 1
Headache (all grades), n patients ([5]; treatment-related, 32 mg (n=7)): 2
Hypertension (all grades), n patients ([5]; treatment-related, 32 mg (n=7)): 4
Hypertension Grade 1, n patients ([5]; treatment-related, 32 mg (n=7)): 2
Hypertension Grade 2, % of patients ([5]; treatment-related, 32 mg (n=7)): 0%
Hypertension Grade 2, n patients ([5]; treatment-related, 32 mg (n=7)): 0
Hypertension Grade 3, n patients ([5]; treatment-related, 32 mg (n=7)): 2
Lethargy (all grades), n patients ([5]; treatment-related, 32 mg (n=7)): 2
Nausea (all grades), n patients ([5]; treatment-related, 32 mg (n=7)): 3
Proteinuria (all grades), n patients ([5]; treatment-related, 32 mg (n=7)): 3
Proteinuria Grade 1, % of patients ([5]; treatment-related, 32 mg (n=7)): 0%
Proteinuria Grade 1, n patients ([5]; treatment-related, 32 mg (n=7)): 0
Proteinuria Grade 2, % of patients ([5]; treatment-related, 32 mg (n=7)): 14%
Proteinuria Grade 2, n patients ([5]; treatment-related, 32 mg (n=7)): 1
Proteinuria Grade 3, n patients ([5]; treatment-related, 32 mg (n=7)): 2
Stomatitis (all grades), n patients ([5]; treatment-related, 32 mg (n=7)): 4
Vomiting (all grades), % of patients ([5]; treatment-related, 32 mg (n=7)): 14%
Vomiting (all grades), n patients ([5]; treatment-related, 32 mg (n=7)): 1
Abdominal pain (all grades), % of patients [5, 9]: 0%
Abdominal pain (all grades), n patients [5, 9]: 0
